Results taken from ChEMBL document CHEMBL1124046, “2-Methyl-1,3-dioxaazaspiro[4.5]decanes as novel muscarinic cholinergic agonists” (J Med Chem, 1988).

Columns and labels:
[1] = target: T1, Muscarinic acetylcholine receptor (Rattus norvegicus) (UniProt P08482+P08483+P08485+P08911+P10980); experiment: Apparent binding affinity at Muscarinic acetylcholine receptor by displacing [3H]oxotremorine-M in rat cortex at a concentration of >10 uM; type: tissue-based
In short: (§1)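 Membranes from cortex of male Sprague-Dawley rats (250-300 g). Displacement curves with 0.1 nM [3H]-N-methylscopolamine in 20 mM HEPES Krebs' buffer pH 7.4, 60 min at 30 °C; or with 3.0 nM [3H]oxotremorine-M in 20 mM HEPES buffer pH 7.4, 40 min at 30 °C. Filtration read-out. Triplicates, at least four concentrations. Kapp corrected for radioligand occupancy; geometric mean of n experiments.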

[2] = target: T1, Muscarinic acetylcholine receptor (Rattus norvegicus); experiment: Apparent binding affinity at Muscarinic acetylcholine receptor, by displacing [3H]N-methylscopolamine (NMS) in rat cortex at a concentration of >100 uM; type: tissue-based; in short: as §1
[3] = target: T1, Muscarinic acetylcholine receptor (Rattus norvegicus); experiment: Percent inhibition of [3H]N-methylscopolamine (NMS) binding to Muscarinic acetylcholine receptor in rat cortex at a concentration of >100 uM
In short: (§2)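 Rat cortical membranes (male Sprague-Dawley, 250-300 g). Test compound at a single stated concentration; percent inhibition of specific binding is reported. [3H]-N-methylscopolamine (0.1 nM) in 20 mM HEPES Krebs' buffer pH 7.4, 60 min at 30 °C; [3H]oxotremorine-M (3.0 nM) in 20 mM HEPES buffer pH 7.4, 40 min at 30 °C. Ended by filtration.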

[4] = target: T1, Muscarinic acetylcholine receptor (Rattus norvegicus); experiment: Percent inhibition of [3H]oxotremorine-M binding to Muscarinic acetylcholine receptor in rat cortex at a concentration of >10 uM; in short: as §2
[5] = Ratio of NMS/oxo-M apparent binding affinities (Kapp)
In short: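 Two rat cortical membrane binding assays, each in triplicate with at least four concentrations, Kapp corrected for radioligand occupancy. [3H]N-methylscopolamine (0.1 nM) run in 20 mM HEPES Krebs' buffer pH 7.4, 60 min at 30 °C. [3H]oxotremorine-M (3.0 nM) run in 20 mM HEPES pH 7.4, 40 min at 30 °C. Ratio taken as NMS Kapp over oxo-M Kapp.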

[6] = target: T1, Muscarinic acetylcholine receptor (Rattus norvegicus); settings: Cortex
[7] = target: T1, Muscarinic acetylcholine receptor (Rattus norvegicus); settings: Cortex; remark: listed apart in the source
[8] = target: T1, Muscarinic acetylcholine receptor (Rattus norvegicus); experiment: Apparent binding affinity at Muscarinic acetylcholine receptor by displacing [3H]oxotremorine-M in rat cortex; type: tissue-based
In short: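 Membranes from male Sprague-Dawley rat (250-300 g) cortex in 20 mM HEPES buffer pH 7.4; displacement of 3.0 nM [3H]oxotremorine-M, 40 min at 30 °C, ended by filtration onto polyethylenimine-presoaked GF/C filters. Triplicates, at least four concentrations per curve; apparent affinity constant corrected for radioligand occupancy, in µM, geometric mean of n experiments.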

[9] = target: T1, Muscarinic acetylcholine receptor (Rattus norvegicus); settings: Cortex; remark: listed apart in the source
[10] = target: T1, Muscarinic acetylcholine receptor (Rattus norvegicus); settings: Cortex; remark: listed apart in the source
[11] = target: T1, Muscarinic acetylcholine receptor (Rattus norvegicus); settings: Cortex; remark: listed apart in the source

**Q.** With CC1OCC2(CCCNC2)O1 (stereo not drawn) as the molecule, how does the inhibition [1] read?
**A.** 13%

**Q.** And the inhibition [2]?
**A.** 20%

**Q.** And the inhibition [3]?
**A.** 29%

**Q.** What about the inhibition [4] of the same molecule?
**A.** 25%

**Q.** For C[N+](C)(C)CCOC(N)=O, which Ratio [5] is on record?
**A.** 4100

**Q.** What about the K app [6] of the same molecule?
**A.** 24 µM

**Q.** And the K app [7]?
**A.** 0.0058 µM

**Q.** For CC1OCC2(CCCN(C)C2)O1 (stereo in doubt; 4b), which inhibition [3] is on record?
**A.** 19%

**Q.** And the inhibition [4]?
**A.** 10%

**Q.** Which Ratio [5] does the source give for CCN1C(=O)CC2(CCN(C)CC2)C1=O here?
**A.** 130

**Q.** And the K app [8]?
**A.** 0.04 µM

**Q.** And the K app [9]?
**A.** 5 µM

**Q.** What does the source list for CC1OCC2(CCNCC2)O1 (stereo not drawn)?
**A.** Ratio [5]: 470; K app [10]: 0.092 µM; K app [11]: 43 µM

**Q.** Which results are given for C[C@H]1OCC2(CN3CCC2CC3)O1 (stereo partly drawn)?
**A.** Ratio [5]: 140; K app [8]: 0.035 µM; K app [6]: 4.9 µM

**Q.** For CCC1OCC2(CCN(C)CC2)O1 (stereo not drawn), which Ratio [5] is on record?
**A.** 24

**Q.** And the K app [8]?
**A.** 0.22 µM

**Q.** And the K app [6]?
**A.** 5.3 µM

**Q.** For CC1OCC2(CCCN(C)C2)O1 (stereo in doubt; 4a), which inhibition [3] is on record?
**A.** 24%

**Q.** And the inhibition [4]?
**A.** 4%
